High-throughput results as filed in PubChem.
SUMO1 PPI mod: SUMO1-SIM interaction modulation. hit rate 0.33% among 360,000. SUMO1 binding to a labelled peptide, TR-FRET, 1 h. inhibition, % at 20 µM. P63165. AID 602429; in the data active = inhibition above about 37%
LMPTP inh: blocks human LMPTP phosphatase. P24666. recombinant LMPTP-A, OMFP fluorogenic substrate, fluorescence intensity. inhibition, % at 20 µM. hit rate 0.22% among 360,000. AID 651560;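 active = compounds that cut the enzyme signal by at least half of the control window in the single-dose screen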;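 also: plate controls were DMSO wells with enzyme plus substrate for no effect and substrate without enzyme for full effect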
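Test system – LMPTP-A phosphatase enzyme · Quantity – 0.625 nM LMPTP-A final · Reagent – OMFP substrate, 400 µM final · Dosing – one test concentration per compound, 20 µM, with 3% DMSO overall · Timing – 50 min enzyme reaction at room temperature, protected from light · Detection – fluorescence intensity · Controls – substrate-only low control, DMSO enzyme-plus-substrate high control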
STEP block: STEP (human) phosphatase inhibition. P54829. recombinant STEP, OMFP fluorogenic substrate, fluorescence. inhibition, % at 20 µM. hit rate 0.25% among 360,000;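 active = inhibition at 20 µM, scaled per plate between control wells, above about 37%, limit read from the data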;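 also: 0% = DMSO with enzyme and substrate and 100% = substrate only without enzyme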
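Material: STEP (striatal-enriched tyrosine phosphatase) enzyme, cell-free; Compound dosing: 20 µM single dose in 1% DMSO; Technique: fluorescence read at 480 nm ex / 540 nm em; Times: reaction 20 min, ambient temperature; Medium: 50 mM Bis-Tris pH 6.0 with 2.5 mM DTT and 0.005% Tween 20; Also added: OMFP at 25 µM.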
Scp-1 inhibitor: blocks human Scp-1 phosphatase activity. Q9GZU7. Recombinant Scp1, phosphopeptide, malachite green phosphate absorbance. inhibition, % at 20 µM. hit rate 0.88% among 340,000. AID 493091;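 active = inhibition above about 50% at 20 µM, limit read from the data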;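 also: plate controls were DMSO wells with enzyme for no effect and wells lacking enzyme for full effect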
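Test system: SCP-1 phosphatase catalytic domain, residues 76-261; measured by: colorimetric phosphate reagent with accelerator and stabiliser, absorbance at 630 nm; timing: enzyme reaction 45 min at room temperature, colour 5 min, stabilisation 30 min; also added: Phosphorylated 17-residue peptide substrate; compound dosing: one concentration, 20 µM, with 1.0% DMSO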
DNMT1 block: inhibitors of human DNMT1. hit rate 0.83% among 360,000. inhibition (reported as % activation of signal), % at 10 µM. AID 588458. DNMT1 molecular beacon, Hinp1I cleavage, fluorescence. P26358; in the data active = inhibition above about 50%
Target sequence (P26358 504-1616 limits assumed): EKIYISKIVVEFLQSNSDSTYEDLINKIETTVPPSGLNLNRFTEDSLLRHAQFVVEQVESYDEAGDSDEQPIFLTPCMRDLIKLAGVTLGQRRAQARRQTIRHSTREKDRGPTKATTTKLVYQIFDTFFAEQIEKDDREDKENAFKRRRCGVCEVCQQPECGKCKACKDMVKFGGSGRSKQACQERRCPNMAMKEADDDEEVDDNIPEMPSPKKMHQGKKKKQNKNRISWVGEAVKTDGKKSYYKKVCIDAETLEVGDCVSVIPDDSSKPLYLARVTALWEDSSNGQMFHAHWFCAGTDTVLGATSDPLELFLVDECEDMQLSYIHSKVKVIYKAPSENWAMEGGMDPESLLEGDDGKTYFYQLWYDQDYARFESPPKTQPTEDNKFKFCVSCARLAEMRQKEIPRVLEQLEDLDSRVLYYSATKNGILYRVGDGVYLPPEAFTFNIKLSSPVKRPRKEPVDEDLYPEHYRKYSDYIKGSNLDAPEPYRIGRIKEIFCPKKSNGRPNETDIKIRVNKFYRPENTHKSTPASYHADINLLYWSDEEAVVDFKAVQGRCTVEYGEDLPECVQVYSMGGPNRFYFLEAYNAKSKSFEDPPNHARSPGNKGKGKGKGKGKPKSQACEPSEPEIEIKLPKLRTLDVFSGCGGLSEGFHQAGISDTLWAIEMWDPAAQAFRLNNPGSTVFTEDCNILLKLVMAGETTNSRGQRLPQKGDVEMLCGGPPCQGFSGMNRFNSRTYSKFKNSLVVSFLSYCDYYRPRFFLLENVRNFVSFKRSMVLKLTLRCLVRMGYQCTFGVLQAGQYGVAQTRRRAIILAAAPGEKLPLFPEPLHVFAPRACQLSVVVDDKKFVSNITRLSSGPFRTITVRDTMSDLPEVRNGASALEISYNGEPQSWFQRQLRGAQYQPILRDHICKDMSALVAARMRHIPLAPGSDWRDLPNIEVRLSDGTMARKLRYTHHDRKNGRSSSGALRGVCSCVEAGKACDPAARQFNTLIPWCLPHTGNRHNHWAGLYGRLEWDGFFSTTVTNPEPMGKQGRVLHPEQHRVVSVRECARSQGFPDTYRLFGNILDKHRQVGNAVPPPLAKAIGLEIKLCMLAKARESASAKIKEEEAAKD
Beacon interf DR: counter-screen for DNMT1 inhibitors: spectral interference, dose response; shares compounds with DNMT1 block; molecular beacon fluorescence; IC50, µM; 200 tested, under 10 active; AID 602382; call rule not given here
DNMT1 confirm: DNMT1 inhibition confirmation, single concentration; shares compounds with DNMT1 block; DNMT1 molecular beacon HinP1I cleavage, fluorescence; inhibition, % at 10 µM; hit rate 8% among 2,300; AID 602385;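 active = average inhibition of at least 30% in the single-concentration confirmation test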
Beacon interf: counter-screen for DNMT1 inhibitors: spectral interference. shares compounds with DNMT1 block. hit rate 1% among 2,300. AID 602387. DNMT1 molecular beacon spectral interference counterscreen, fluorescence 485/520. activation (fluorescence interference), % at 10 µM;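 active = activation of at least 30% at 10 µM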;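 also: DNMT1 catalytic domain with a HinP1I cleavage step and a FAM/dabcyl DNA beacon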
Active calls of the source: *. The list is not random: actives were taken first. Their share in the collection is about 1.7%.

What do the screens show for `O=C(O)CSc1cc(C(=O)c2ccccc2O)cn2c(=O)c3c(-c4ccccc4)csc3nc12`?
SUMO1 PPI mod: 17.4; LMPTP inh: 16.4; STEP block: 4.6; Scp-1 inhibitor: 17.6; DNMT1 block: 58.9*; DNMT1 confirm: 20.7; Beacon interf: -2.0

How did O=C(NCc1ccc2c(c1)OCO2)C1CCN(C(=O)Nc2ccc(Cl)cc2)CC1 do in these assays?
SUMO1 PPI mod: -0.5; LMPTP inh: -0.8; STEP block: 1.3; Scp-1 inhibitor: -3.5; DNMT1 block: 74.6*; DNMT1 confirm: 5.7; Beacon interf: 1.4

What do the screens show for `COCCn1c(C)cc(C(=O)COC(=O)c2cccc(O)c2)c1C`?
SUMO1 PPI mod: 3.7; LMPTP inh: -0.9; STEP block: 0.7; Scp-1 inhibitor: -9.0; DNMT1 block: -3.9

How did Cc1cc(O)cc2c1C(=O)/C(=C/c1ccco1)O2 do in these assays?
SUMO1 PPI mod: -8.4; LMPTP inh: 0.1; STEP block: 2.0; Scp-1 inhibitor: -17.9; DNMT1 block: 64.8*; DNMT1 confirm: 6.2; Beacon interf: 5.8

Results for O=C(Cn1cnc2c(OCc3ccccc3)ncnc21)N[C@H](CO)Cc1cc2ccccc2[nH]1 ?
SUMO1 PPI mod: -0.6; LMPTP inh: -1.3; STEP block: -2.1; Scp-1 inhibitor: -4.8; DNMT1 block: 0.0

Results for CC(C)c1ccc(CN(C(=O)c2ccco2)C2CCS(=O)(=O)C2)cc1 (configuration not stated) ?
SUMO1 PPI mod: -3.0; LMPTP inh: -2.1; STEP block: 2.5; Scp-1 inhibitor: -4.8; DNMT1 block: 1.5

Results for O=C(CC1C[C@H](C(=O)N2CCCCC2)[C@@]2(CCc3ccccc3)c3[nH]c4ccccc4c3CCN2C1=O)NCCC1=CCCCC1 (some centres not stated) ?
SUMO1 PPI mod: 1.8; LMPTP inh: 2.3; STEP block: 10.9; Scp-1 inhibitor: 4.1; DNMT1 block: 59.8*; DNMT1 confirm: 4.2; Beacon interf: 7.2

How did O=Cc1cn(-c2ccccc2)nc1-c1cc2c(ccc3ccccc32)oc1=O do in these assays?
SUMO1 PPI mod: -3.3; LMPTP inh: 11.7; STEP block: 1.1; Scp-1 inhibitor: -10.9; DNMT1 block: 53.2*; DNMT1 confirm: 1.1; Beacon interf: -5.4

What do the screens show for `O=C(NCCCN1CCCC1)c1[nH]c(C(F)(F)F)nc1-c1ccccc1`?
SUMO1 PPI mod: 4.3; LMPTP inh: -3.3; STEP block: 1.5; DNMT1 block: -1.0

What do the screens show for `Oc1c(CN2CCOCC2)cc(CN2CCOCC2)cc1CN1CCOCC1`?
SUMO1 PPI mod: 4.2; LMPTP inh: -1.6; STEP block: 1.1; Scp-1 inhibitor: -7.6; DNMT1 block: 87.3*; DNMT1 confirm: 1.3; Beacon interf: 4.5

What do the screens show for `Cc1ccccc1/C=N/Nc1ccnc2cc(Cl)ccc12`?
SUMO1 PPI mod: 26.3; LMPTP inh: 4.8; STEP block: 16.4; Scp-1 inhibitor: 5.4; DNMT1 block: 69.8*; DNMT1 confirm: 2.8; Beacon interf: -2.1

What do the screens show for `COc1cc(C=NNc2ccccc2[N+](=O)[O-])cc(OC)c1OC`?
SUMO1 PPI mod: -14.9; LMPTP inh: 1.4; STEP block: 2.1; DNMT1 block: 53.4*; DNMT1 confirm: 3.5; Beacon interf: 0.3

Results for CC(C)c1onc(C(=O)NCCc2ccccc2)c1[N+](=O)[O-] ?
SUMO1 PPI mod: -6.5; LMPTP inh: -0.7; STEP block: -0.5; Scp-1 inhibitor: -3.7; DNMT1 block: -2.5

What do the screens show for `C[C@H](CO)N1C[C@H](C)[C@@H](CN(C)C(=O)Nc2ccc3c(c2)OCO3)Oc2ccc(NC(=O)CCN3CCOCC3)cc2C1=O`?
SUMO1 PPI mod: -2.8; LMPTP inh: -0.8; STEP block: 1.0; Scp-1 inhibitor: 19.9; DNMT1 block: 0.7

Results for COc1ccc(N=Cc2c(O)[nH]c3ccccc23)cc1 ?
SUMO1 PPI mod: -13.3; LMPTP inh: -0.9; STEP block: 1.6; Scp-1 inhibitor: -2.2; DNMT1 block: -4.6

What do the screens show for `O=C(NCc1ccccc1)/C(=C/c1ccc([N+](=O)[O-])cc1)NC(=O)c1ccco1`?
SUMO1 PPI mod: -34.0; LMPTP inh: 0.2; STEP block: -1.5; Scp-1 inhibitor: -5.5; DNMT1 block: -4.4

What do the screens show for `CSc1ccccc1NC(=O)CSCc1ccccc1Br`?
SUMO1 PPI mod: 3.4; LMPTP inh: 2.6; STEP block: 2.5; Scp-1 inhibitor: -4.4; DNMT1 block: -7.1

What do the screens show for `CCCN1CCC(=O)N([C@H](CN=[N+]=[N-])Cc2ccccc2)CC1`?
SUMO1 PPI mod: -3.3; LMPTP inh: 0.2; STEP block: -0.5; Scp-1 inhibitor: -3.5; DNMT1 block: -1.2

What do the screens show for `CC(=O)c1ccc(-n2nnnc2SCC(=O)NC2CCCCC2)cc1`?
SUMO1 PPI mod: -1.6; LMPTP inh: -1.1; STEP block: -0.8; Scp-1 inhibitor: -5.2; DNMT1 block: 67.9*; DNMT1 confirm: 5.2; Beacon interf: 3.0

Results for O=C(Nc1cccc(Cl)c1)Nc1nnc(-c2ccncc2)s1 ?
SUMO1 PPI mod: 7.0; LMPTP inh: 40.3; STEP block: 7.7; Scp-1 inhibitor: -7.3; DNMT1 block: 30.4

What do the screens show for `CCOc1ccc(C=NNc2ccc(S(=O)(=O)Nc3ccccc3C(=O)O)cc2[N+](=O)[O-])cc1`?
SUMO1 PPI mod: 109.6*; LMPTP inh: 97.0*; STEP block: 36.4; Scp-1 inhibitor: 44.5; DNMT1 block: 84.9*; Beacon interf DR: >99; DNMT1 confirm: 101.8*; Beacon interf: -8.1

Results for COc1ccc(N2CC(C(=O)N3CCN(c4ccccc4OC)CC3)CC2=O)cc1 (configuration not stated) ?
SUMO1 PPI mod: 1.5; LMPTP inh: -0.3; STEP block: -0.3; Scp-1 inhibitor: -5.8; DNMT1 block: 1.8

How did CN(C)CCCNC(=O)C(=O)NCC(c1cccs1)S(=O)(=O)c1ccc(F)cc1 (configuration not stated) do in these assays?
SUMO1 PPI mod: 0.1; LMPTP inh: -0.3; STEP block: 0.0; Scp-1 inhibitor: -0.8; DNMT1 block: -6.2

Results for Oc1ccc(/C=N/Nc2ccnc3cc(Cl)ccc23)c(O)c1 ?
SUMO1 PPI mod: 111.7*; LMPTP inh: 32.7; STEP block: 5.8; Scp-1 inhibitor: -9.0; DNMT1 block: 84.4*; DNMT1 confirm: 3.8; Beacon interf: 0.5

Results for CN(CC(=O)Nc1cccc(F)c1)C(=O)c1cc(-c2ccco2)nc2ccccc12 ?
SUMO1 PPI mod: 10.6; LMPTP inh: 33.8; STEP block: 16.2; Scp-1 inhibitor: 82.6*; DNMT1 block: 86.6*; DNMT1 confirm: 9.2; Beacon interf: -0.2

What do the screens show for `CCOC(=O)c1cc2nc(OCC)nc(OCC)c2[nH]1`?
SUMO1 PPI mod: 10.4; LMPTP inh: 0.4; STEP block: -1.3; Scp-1 inhibitor: -5.0; DNMT1 block: -6.3

Results for CCc1cc2c(=O)c(-c3cnn(-c4ccccc4)c3)c(C)oc2cc1OCC(=O)Nc1cccc(C)c1 ?
SUMO1 PPI mod: -0.1; LMPTP inh: 0.2; STEP block: 1.9; Scp-1 inhibitor: -7.4; DNMT1 block: 60.6*; DNMT1 confirm: 2.1; Beacon interf: -3.9
